Assay results: ChEMBL document CHEMBL5329156, “Discovery and development of novel substituted monohydrazides as potent antifungal agents” (RSC Med Chem, 2023)
Converted amounts (≈) assume the structure as drawn. The source made the active and inactive calls. The calls are words filed in the database; no cut-off is given here.

Assays:
Nakaseomyces glabratus [1] = experiment: Antifungal activity against Candida glabrata ATCC 2001 assessed as fungal growth inhibition by double dilution method; format: functional
How it was run: (§1)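 Broth microdilution after CLSI M27-A3/M38-A2 with minor changes. Single colony grown overnight in YPD at 35 °C, 200 rpm. Compound final range 0.06-31.3 µg/mL; incubated 48 h at 35 °C.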

Candida albicans [2] = experiment: Antifungal activity against itraconazole/fluconazole resistant Candida albicans ATCC MYA-1003 assessed as fungal growth inhibition by double dilution method; format: functional
How it was run: (§2)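 Broth microdilution after CLSI M27-A3/M38-A2 with minor modifications. A single colony was grown overnight in YPD at 35 °C with shaking at 200 rpm. Cells were mixed 1:1 with compound (final 0.06-31.3 µg/mL, from DMSO stocks) and incubated 48 h at 35 °C.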

[Candida] haemuloni [3] = Antifungal activity against Candida haemulonii AR Bank # 395 assessed as fungal growth inhibition by double dilution method; format: functional; conditions: Candidozyma haemuli; how it was run: as §1
Candida albicans [4] = experiment: Antifungal activity against itraconazole/fluconazole susceptible Candida albicans ATCC MYA-2310 assessed as fungal growth inhibition by double dilution method; format: functional; how it was run: as §2
Aspergillus nidulans = experiment: Antifungal activity against Aspergillus nidulans ATCC 38163 assessed as fungal growth inhibition by double dilution method; format: functional
Nakaseomyces glabratus [5] = experiment: Antifungal activity against Candida glabrata ATCC 22019 assessed as fungal growth inhibition by double dilution method; format: functional; how it was run: as §1
[Candida] auris [6] = Antifungal activity against Candida auris AR Bank # 387 assessed as fungal growth inhibition by double dilution method; format: functional; conditions: Candidozyma auris; how it was run: as §1
[Candida] auris [7] = Antifungal activity against Candida auris AR Bank # 385 assessed as fungal growth inhibition by double dilution method; format: functional; conditions: Candidozyma auris; how it was run: as §1
[Candida] auris [8] = Antifungal activity against Candida auris AR Bank # 381 assessed as fungal growth inhibition by double dilution method; format: functional; conditions: Candidozyma auris; how it was run: as §1
Candida duobushaemulonii [9] = experiment: Antifungal activity against Candida duobushaemulonii AR Bank # 394 assessed as fungal growth inhibition by double dilution method; format: functional; conditions: Candidozyma duobushaemuli; how it was run: as §1
Saccharomyces cerevisiae [10] = experiment: Antifungal activity against Saccharomyces cerevisiae AR Bank # 400 assessed as fungal growth inhibition by double dilution method; format: functional; how it was run: as §1
[Candida] auris [11] = Antifungal activity against Candida auris AR Bank # 384 assessed as fungal growth inhibition by double dilution method; format: functional; conditions: Candidozyma auris; how it was run: as §1
Clavispora lusitaniae = experiment: Antifungal activity against Clavispora lusitaniae AR Bank # 398 assessed as fungal growth inhibition by double dilution method; format: functional; how it was run: as §1
[Candida] auris [12] = Antifungal activity against Candida auris AR Bank # 388 assessed as fungal growth inhibition by double dilution method; format: functional; conditions: Candidozyma auris; how it was run: as §1
Aspergillus fumigatus [13] = experiment: Antifungal activity against Aspergillus fumigatus NRRL 163 assessed as fungal growth inhibition by double dilution method; format: functional
Candida albicans [14] = experiment: Antifungal activity against itraconazole/fluconazole susceptible Candida albicans ATCC MYA-2876 assessed as fungal growth inhibition by double dilution method; format: functional; how it was run: as §2
HepG2 = experiment: Cytotoxicity against human HepG2 cells assessed as reduction in cell viability upto 31.3 microg/ml; format: toxicity, cell-based; conditions: dose < 31.3 µg/ml
How it was run: (§3)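 Cells in DMEM with 10% FBS and 1% Pen/Strep, seeded at 10,000 cells/well and held overnight at 37 °C, 5% CO2. Compounds added at final 31.3-0.12 µg/mL (0.05% DMSO vehicle) for 24 h. Resazurin then added for 6 h; fluorescence read at ex 560/em 590. Triton X-100 1% as positive control; values normalized to vehicle. Run in quadruplicate.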

[Candida] haemuloni [15] = Antifungal activity against Candida haemulonii AR Bank # 393 assessed as fungal growth inhibition by double dilution method; format: functional; conditions: Candidozyma haemuli; how it was run: as §1
Candida duobushaemulonii [16] = experiment: Antifungal activity against Candida duobushaemulonii AR Bank # 392 assessed as fungal growth inhibition by double dilution method; format: functional; conditions: Candidozyma duobushaemuli; how it was run: as §1
Candida albicans [17] = experiment: Antifungal activity against itraconazole/fluconazole resistant Candida albicans ATCC 90819 assessed as fungal growth inhibition by double dilution method; format: functional; how it was run: as §2
[Candida] auris [18] = Antifungal activity against Candida auris AR Bank # 389 assessed as fungal growth inhibition by double dilution method; format: functional; conditions: Candidozyma auris; how it was run: as §1
Pichia kudriavzevii [19] = experiment: Antifungal activity against Pichia kudriavzevii AR Bank # 397 assessed as fungal growth inhibition by double dilution method; format: functional; how it was run: as §1
[Candida] auris [20] = Antifungal activity against Candida auris AR Bank # 386 assessed as fungal growth inhibition by double dilution method; format: functional; conditions: Candidozyma auris; how it was run: as §1
Candida albicans [21] = experiment: Antifungal activity against Candida albicans ATCC 64124 assessed as fungal growth inhibition by double dilution method; format: functional; how it was run: as §2
Candida albicans [22] = experiment: Antifungal activity against itraconazole/fluconazole resistant Candida albicans ATCC MYA-1237 assessed as fungal growth inhibition by double dilution method; format: functional; how it was run: as §2
Candida albicans [23] = experiment: Antifungal activity against Candida albicans ATCC 10231 assessed as fungal growth inhibition by double dilution method; format: functional; how it was run: as §1
[Candida] auris [24] = Antifungal activity against Candida auris AR Bank # 0390 assessed as fungal growth inhibition by double dilution method; format: functional; conditions: Candidozyma auris; how it was run: as §1
[Candida] auris [25] = Antifungal activity against Candida auris AR Bank # 0384 assessed as fungal growth inhibition by double dilution method; format: functional; conditions: Candidozyma auris; how it was run: as §1
Candida albicans [26] = experiment: Antibiofilm activity against Candida albicans ATCC 10231 assessed as reduction in biofilm production at 1.96 to 3.9 microg/ml by biofilm formation assay; format: functional, organism-based; conditions: dose 1.96-3.9 µg/ml
HEK293 = experiment: Cytotoxicity against human HEK-293 cells assessed as reduction in cell viability at 31.3 microg/ml; format: toxicity, cell-based; conditions: dose 31.3 µg/ml; how it was run: as §3
Cryptococcus neoformans = experiment: Antifungal activity against Cryptococcus neoformans ATCC MYA-895 assessed as fungal growth inhibition by double dilution method; format: functional; how it was run: as §1
Candida duobushaemulonii [27] = experiment: Antifungal activity against Candida duobushaemulonii AR Bank # 391 assessed as fungal growth inhibition by double dilution method; format: functional; conditions: Candidozyma duobushaemuli; how it was run: as §1
Aspergillus fumigatus [28] = experiment: Antifungal activity against Aspergillus fumigatus NRRL 5109 assessed as fungal growth inhibition by double dilution method; format: functional
Pichia kudriavzevii [29] = experiment: Antifungal activity against Pichia kudriavzevii ATCC 6258 assessed as fungal growth inhibition by double dilution method; format: functional; how it was run: as §1
J774.A1 = experiment: Cytotoxicity against J774A.1 cells assessed as reduction in cell viability at 31.3 microg/ml; format: toxicity, cell-based; conditions: mouse, dose 31.3 µg/ml; how it was run: as §3
Aspergillus flavus = experiment: Antifungal activity against Aspergillus flavus ATCC MYA-3631 assessed as fungal growth inhibition by double dilution method; format: functional
Aspergillus terreus = experiment: Antifungal activity against Aspergillus terreus ATCC MYA-3633 assessed as fungal growth inhibition by double dilution method; format: functional
[Candida] auris [30] = Antifungal activity against Candida auris AR Bank # 383 assessed as fungal growth inhibition by double dilution method; format: functional; conditions: Candidozyma auris; how it was run: as §1
[Candida] auris [31] = Antifungal activity against Candida auris AR Bank # 390 assessed as fungal growth inhibition by double dilution method; format: functional; conditions: Candidozyma auris; how it was run: as §1
Aspergillus fumigatus [32] = experiment: Antifungal activity against Aspergillus fumigatus NRRL 6113 assessed as fungal growth inhibition by double dilution method; format: functional
Kodamaea ohmeri = experiment: Antifungal activity against Kodamaea ohmeri AR Bank # 396 assessed as fungal growth inhibition by double dilution method; format: functional; how it was run: as §1
Saccharomyces cerevisiae [33] = experiment: Antifungal activity against Saccharomyces cerevisiae AR Bank # 399 assessed as fungal growth inhibition by double dilution method; format: functional; how it was run: as §1
[Candida] auris [34] = Antifungal activity against Candida auris AR Bank # 382 assessed as fungal growth inhibition by double dilution method; format: functional; conditions: Candidozyma auris; how it was run: as §1

Which MIC (Nakaseomyces glabratus [1]) does the source give for `O=C(NNc1ccc(F)cc1F)c1ccccn1` here?
The MIC was 0.98 µg/mL (≈ 3.93 µM).

And the MIC (Candida albicans [2])?
Its MIC is 0.49 µg/mL (≈ 1.97 µM).

What about the MIC ([Candida] haemuloni [3]) of the same compound?
The MIC was 0.24 µg/mL (≈ 0.963 µM).

And the MIC (Candida albicans [4])?
Its MIC is 31.3 µg/mL (≈ 126 µM).

And the MIC (Aspergillus nidulans)?
The MIC was 0.49 µg/mL (≈ 1.97 µM).

What about the MIC (Nakaseomyces glabratus [5]) of the same compound?
The MIC was 1.95 µg/mL (≈ 7.82 µM).

And the MIC ([Candida] auris [6])?
Its MIC is 0.12 µg/mL (≈ 0.482 µM).

What about the MIC ([Candida] auris [7]) of the same compound?
The MIC was 0.49 µg/mL (≈ 1.97 µM).

What about the MIC ([Candida] auris [8]) of the same compound?
The MIC was 0.49 µg/mL (≈ 1.97 µM).

What about the MIC (Candida duobushaemulonii [9]) of the same compound?
Its MIC is 3.9 µg/mL (≈ 15.6 µM).

And the MIC (Saccharomyces cerevisiae [10])?
The MIC was 0.49 µg/mL (≈ 1.97 µM).

And the MIC ([Candida] auris [11])?
Its MIC is 0.49 µg/mL (≈ 1.97 µM).

And the MIC (Clavispora lusitaniae)?
Its MIC is 1.95 µg/mL (≈ 7.82 µM).

And the MIC ([Candida] auris [12])?
The MIC was 0.12 µg/mL (≈ 0.482 µM).

And the MIC (Aspergillus fumigatus [13])?
Its MIC is greater than 31.3 µg/mL.

And the MIC (Candida albicans [14])?
Its MIC is 0.98 µg/mL (≈ 3.93 µM).

What about the Activity (HepG2) of the same compound?
Its Activity is “Non-Toxic”.

And the MIC ([Candida] haemuloni [15])?
The MIC was 0.49 µg/mL (≈ 1.97 µM).

And the MIC (Candida duobushaemulonii [16])?
Its MIC is 0.49 µg/mL (≈ 1.97 µM).

What about the MIC (Candida albicans [17]) of the same compound?
The MIC was 0.98 µg/mL (≈ 3.93 µM).

What about the MIC ([Candida] auris [18]) of the same compound?
The MIC was 0.24 µg/mL (≈ 0.963 µM).

And the MIC (Pichia kudriavzevii [19])?
The MIC was no more than 0.06 µg/mL.

What about the MIC ([Candida] auris [20]) of the same compound?
Its MIC is 0.49 µg/mL (≈ 1.97 µM).

And the MIC (Candida albicans [21])?
Its MIC is 1.95 µg/mL (≈ 7.82 µM).

And the MIC (Candida albicans [22])?
Its MIC is 0.49 µg/mL (≈ 1.97 µM).

And the MIC (Candida albicans [23])?
The MIC was 0.12 µg/mL (≈ 0.482 µM).

And the MIC ([Candida] auris [24])?
Its MIC is 0.12 µg/mL (≈ 0.482 µM).

What about the MIC ([Candida] auris [25]) of the same compound?
Its MIC is 0.49 µg/mL (≈ 1.97 µM).

What about the Activity (Candida albicans [26]) of the same compound?
The Activity was “inactive”.

And the Activity (HEK293)?
The Activity was “Non-Toxic”.

And the MIC (Cryptococcus neoformans)?
Its MIC is 0.24 µg/mL (≈ 0.963 µM).

What about the MIC (Candida duobushaemulonii [27]) of the same compound?
The MIC was 0.12 µg/mL (≈ 0.482 µM).

And the MIC (Aspergillus fumigatus [28])?
Its MIC is 15.6 µg/mL (≈ 62.6 µM).

What about the MIC (Pichia kudriavzevii [29]) of the same compound?
Its MIC is 0.49 µg/mL (≈ 1.97 µM).

And the Activity (J774.A1)?
Its Activity is “Non-Toxic”.

And the MIC (Aspergillus flavus)?
The MIC was 15.6 µg/mL (≈ 62.6 µM).

And the MIC (Aspergillus terreus)?
The MIC was 0.98 µg/mL (≈ 3.93 µM).

What about the MIC ([Candida] auris [30]) of the same compound?
Its MIC is 0.49 µg/mL (≈ 1.97 µM).

And the MIC ([Candida] auris [31])?
The MIC was 0.12 µg/mL (≈ 0.482 µM).

And the MIC (Aspergillus fumigatus [32])?
Its MIC is 31.3 µg/mL (≈ 126 µM).

And the MIC (Kodamaea ohmeri)?
The MIC was 0.98 µg/mL (≈ 3.93 µM).

And the MIC (Saccharomyces cerevisiae [33])?
The MIC was 0.49 µg/mL (≈ 1.97 µM).

What about the MIC ([Candida] auris [34]) of the same compound?
The MIC was 0.49 µg/mL (≈ 1.97 µM).
